Legend:
Neutrophil elastase = biological target: T1, Neutrophil elastase (Homo sapiens, UniProt P08246); test: Inhibition of human neutrophil elastase using N-methylsuccinyl-Ala-Ala-Pro-Val-7-amino-4-methylcoumarin as substrate measured for every 30 sec for 10 mins by fluorescence based assay
T1 sequence (P08246 whole entry): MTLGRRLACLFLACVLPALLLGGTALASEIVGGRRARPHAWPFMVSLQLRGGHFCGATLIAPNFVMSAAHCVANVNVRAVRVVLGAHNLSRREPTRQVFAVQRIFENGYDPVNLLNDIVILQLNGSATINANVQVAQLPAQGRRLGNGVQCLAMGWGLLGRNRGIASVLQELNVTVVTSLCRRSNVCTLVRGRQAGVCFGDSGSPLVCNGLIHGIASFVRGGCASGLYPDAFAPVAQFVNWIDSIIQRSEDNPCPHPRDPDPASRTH

[1] = Stability of compound in PBS at pH 7.4 assessed as half life by spectrophotometry; assay type: physicochemical; conditions: buffer
Procedure, shortened: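 Spontaneous hydrolysis measured at 20 °C in 0.05 M phosphate buffer, pH 7.4, with compound at 20 μM. Absorbance was read at each compound's characteristic maximum over time until it stopped falling (A∞). k' was taken from the slope of log(At − A∞) versus time, and t1/2 = 0.693/k'.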

SMILES	IC50 (Neutrophil elastase)	t1/2 [1] [h]	IC50 (Neutrophil elastase; read-out: IC50) [nM]
COc1cccc(NC(=O)c2cnc3c(Cl)c(C(C)(C)C)nn3c2C)c1	Not Active		
Cc1cccc(C(=O)n2nc(C#N)c3cnccc32)c1		0.203	10
N#Cc1nn(C(=O)C2CCCC2)c2ncccc12			140
CCOC(=O)c1nn(C(=O)c2cccc(C)c2)c2ncccc12			2000
Cc1cccc(C(=O)n2nc(C(F)(F)F)c3cccnc32)c1			420
O=C(C1CC1)n1nc([N+](=O)[O-])c2cccnc21		1.56	21
COc1cccc(NC(=O)c2cnc3cc(C)nn3c2C)c1	Not Active		
Cc1cccc(C(=O)n2nc(C)c3cnccc32)c1			760
COc1cccc(NC(=O)c2cnn3c(C)c(C(C)=O)cnc23)c1	Not Active		
N#Cc1nn(C(=O)c2ccccc2)c2ncccc12			160
N#Cc1nn(C(=O)C2CCCCC2)c2ncccc12			1100
N#Cc1nn(Cc2ccccc2)c2ncccc12	Not Active		
O=C(C1CC1)n1nc(C(F)(F)F)c2cnccc21		6.435	87
N#Cc1cn(C(=O)C2CC2)c2cccnc12		4.472	23
Cc1cccc(C(=O)n2cc(C#N)c3cnccc32)c1		2.722	
N#Cc1cn(C(=O)C2CC2)c2nccnc12		1.677	
O=C(C1CC1)n1ccc2nccnc21			7900

SMILES	IC50 (Neutrophil elastase)	t1/2 [1] [h]	IC50 (Neutrophil elastase; read-out: IC50) [nM]
Nc1nn(C(=O)C2CC2)c2ncccc12			9900
O=C(C1CC1)n1nc(C(F)(F)F)c2cccnc21		14.7	50
Cc1cccc(C(=O)n2cc(C#N)c3ncccc32)c1		1.28	
COc1cccc(CNC(=O)c2cnc3cc(C)nn3c2C)c1	Not Active		
COc1cccc(CNC(=O)c2cnn3c(C)c(C(C)=O)cnc23)c1	Not Active		
COc1cccc(CNC(=O)c2cnc3c(Cl)c(C(C)(C)C)nn3c2C)c1	Not Active		
CCOC(=O)c1nn(C(=O)C2CC2)c2ccncc12		7.28	69
Cc1cccc(C(=O)n2nc(C(F)(F)F)c3cnccc32)c1		1.777	33
Cc1cccc(C(=O)n2nc(C(=O)OC(C)C)c3cccnc32)c1			980
COc1cccc(CNC(=O)c2cnc3cc(C(C)(C)C)nn3c2C)c1	Not Active		
Cc1cccc(C(=O)n2nc(C#N)c3cccnc32)c1			330
COc1cccc(NC(=O)c2cnc3cc(C(C)(C)C)nn3c2C)c1	Not Active		
N#Cc1nn(C(=O)C2CC2)c2ccncc12		1.32	79
CCOC(=O)c1nn(C(=O)c2cccc(C)c2)c2ccncc12		2.45	16
N#Cc1cn(C(=O)C2CC2)c2cnccc12			183
Cc1ccc(C(=O)n2nc(C#N)c3cccnc32)cc1			1500
N#Cc1nn(C(=O)C2CC2)c2ncccc12			34

Reference: ChEMBL document CHEMBL4673306, “Exploration of nitrogen heterocycle scaffolds for the development of potent human neutrophil elastase inhibitors” (Bioorg Med Chem, 2021)
